These results are taken from ChEMBL document CHEMBL1629660, “Pharmacodynamics of tigecycline against phenotypically diverse Staphylococcus aureus isolates in a murine thigh model” (Antimicrob Agents Chemother, 2009).

A short description of series [1]: Cmax in neutropenic ICR mouse infected with Staphylococcus aureus ATCC 29213 at 6.25 mg/kg, sc by HPLC. On the set-up: dose 6.25 mg/kg, route subcutaneous. The settings on record: in vivo. The series is classed as ADME, organism-based. The essentials:
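Neutropenic female ICR mice (cyclophosphamide 150 and 100 mg/kg ip, 4 days and 1 day before inoculation), both thighs inoculated im with ~10^7 CFU/ml of ATCC 29213. Single sc doses of 50, 25, 12.5 or 6.25 mg/kg. Cardiac blood taken from groups of six at 8–12 times over 0.5–24 h. Serum measured by HPLC (linear 0.05–5 µg/ml). Two-compartment fit by nonlinear least squares; AUC by trapezoidal rule.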

The next series deals with Staphylococcus aureus. Briefly: Antimicrobial activity against methicillin-sensitive Staphylococcus aureus ATCC 29213 infected in neutropenic ICR mouse assessed as change in bacterial load after 24 hrs. The series is classed as functional. The essentials:
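Neutropenic ICR mice had both thighs inoculated with ~10^7 CFU/ml; dosing began 2 h later. Groups of three received 1.56–400 mg/kg/day sc as single or divided doses, with saline-dosed controls. Thighs were homogenized and plated on blood agar at 24 h. Read-out was the log10 CFU/ml change relative to 0-h controls.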

A short description of series [2]: r2 for fT>MIC in hospital-acquired methicillin-resistant Staphylococcus aureus isolate 152-infected neutropenic ICR mouse.

Each structure is given as a SMILES string.

The compound `CN(C)c1cc(NC(=O)CNC(C)(C)C)c(O)c2c1C[C@H]1C[C@H]3[C@H](N(C)C)C(O)=C(C(N)=O)C(=O)[C@@]3(O)C(O)=C1C2=O` [TIGECYCLINE] came in with a Cmax in series [1] of 1680 ng/mL. For the same compound, the log10CFU/ml in the series with Staphylococcus aureus amounted to 2.3. This compound also showed a r2 in series [2] of 0.511%.

The Cmax is the highest concentration seen after dosing.
